Common to all, as to assay type: functional
For test [1], the system named is Plutella xylostella. The test can be described thus: Insecticidal activity against second-instar larval stage of Plutella xylostella (diamondback moth) in cabbage leaves assessed as mortality at 10 mg/l at 25 +/-1 degC treated for 3 secs before larva infestation measured after 2 days by leaf-dip method. To be noted: 48 h. The method in brief: (§1)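 Greenhouse-reared diamondback moth larvae tested by leaf-dip method at 25 ± 1 °C. Test solution made at 200 mg/L, then diluted with distilled water to working concentrations. Mortality scored dead/alive, corrected with Abbott's formula and expressed on a 0–100 scale.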

Test [2] has as its system Mythimna separata. Put plainly: Insecticidal activity against fourth-instar larval stage of Mythimna separata (Oriental armyworm) in compound pretreated Zea mays L. Tangyu 10 leaves assessed as mortality at 10 mg/l at 25 +/-1 degC after 2 days. The method in brief: (§2)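 Greenhouse-reared fourth-instar oriental armyworm larvae. Corn (Tangyu 10) leaves laid on moist filter paper in Petri dishes, sprayed with test solution (200 mg/L solution diluted in distilled water), then air-dried. Ten larvae per dish. Held at 25 ± 1 °C; mortality scored dead/alive 2 days post-treatment. Triplicate treatments, Abbott-corrected, 0–100 scale.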

The subject of test [3] is Plutella xylostella. The test can be described thus: Insecticidal activity against second-instar larval stage of Plutella xylostella (diamondback moth) in cabbage leaves assessed as mortality at 2.5 mg/l at 25 +/-1 degC treated for 3 secs before larva infestation measured after 2 days by leaf-dip method. Conditions: 48 h. The method in brief:
as §1

Test [4] concerns Plutella xylostella. The test can be described thus: Insecticidal activity against second-instar larval stage of Plutella xylostella (diamondback moth) in cabbage leaves assessed as mortality at 20 mg/l at 25 +/-1 degC treated for 3 secs before larva infestation measured after 2 days by leaf-dip method. To be noted: 48 h. In short, it runs like this: as §1
Test [5] deals with Mythimna separata. The test can be described thus: Insecticidal activity against fourth-instar larval stage of Mythimna separata (Oriental armyworm) in compound pretreated Zea mays L. Tangyu 10 leaves assessed as mortality at 200 mg/l at 25 +/-1 degC after 2 days. The method in brief: as §2
In test [6] the test system is Plutella xylostella. The test can be described thus: Insecticidal activity against second-instar larval stage of Plutella xylostella (diamondback moth) in cabbage leaves assessed as mortality at 5 mg/l at 25 +/-1 degC treated for 3 secs before larva infestation measured after 2 days by leaf-dip method. To be noted: 48 h. The method in brief:
as §1

Test [7] concerns Mythimna separata. Put plainly: Insecticidal activity against fourth-instar larval stage of Mythimna separata (Oriental armyworm) in compound pretreated Zea mays L. Tangyu 10 leaves assessed as mortality at 20 mg/l at 25 +/-1 degC after 2 days. In short, it runs like this: as §2
The test system of test [8] is Mythimna separata. Put plainly: Insecticidal activity against fourth-instar larval stage of Mythimna separata (Oriental armyworm) in compound pretreated Zea mays L. Tangyu 10 leaves assessed as mortality at 50 mg/l at 25 +/-1 degC after 2 days. In short, it runs like this:
as §2

The subject of test [9] is Plutella xylostella. Put plainly: Insecticidal activity against second-instar larval stage of Plutella xylostella (diamondback moth) in cabbage leaves assessed as mortality at 1 mg/l at 25 +/-1 degC treated for 3 secs before larva infestation measured after 2 days by leaf-dip method. Conditions: 48 h. In short, it runs like this: as §1
Test [10] concerns Mythimna separata. The test can be described thus: Insecticidal activity against fourth-instar larval stage of Mythimna separata (Oriental armyworm) in compound pretreated Zea mays L. Tangyu 10 leaves assessed as mortality at 100 mg/l at 25 +/-1 degC after 2 days. In short, it runs like this: as §2
For test [11], the system named is Plutella xylostella. The test can be described thus: Insecticidal activity against second-instar larval stage of Plutella xylostella (diamondback moth) in cabbage leaves assessed as mortality at 0.5 mg/l at 25 +/-1 degC treated for 3 secs before larva infestation measured after 2 days by leaf-dip method. To be noted: 48 h. In short, it runs like this:
as §1

For test [12], the system named is Plutella xylostella. Put plainly: Insecticidal activity against second-instar larval stage of Plutella xylostella (diamondback moth) in cabbage leaves assessed as mortality at 0.25 mg/l at 25 +/-1 degC treated for 3 secs before larva infestation measured after 2 days by leaf-dip method. Conditions: 48 h. In short, it runs like this:
as §1

Test [13] has as its system Mythimna separata. The test can be described thus: Insecticidal activity against fourth-instar larval stage of Mythimna separata (Oriental armyworm) in compound pretreated Zea mays L. Tangyu 10 leaves assessed as mortality at 5 mg/l at 25 +/-1 degC after 2 days. The method in brief:
as §2

Test [14] has as its system Plutella xylostella. The test can be described thus: Insecticidal activity against second-instar larval stage of Plutella xylostella (diamondback moth) in cabbage leaves assessed as mortality at 0.125 mg/l at 25 +/-1 degC treated for 3 secs before larva infestation measured after 2 days by leaf-dip method. Conditions: 48 h. The method in brief: as §1

For the compound `CC(=O)OCc1cc(C(=O)Nc2c(C)cc(Cl)cc2C(=O)NC(C)C)n(-c2ncccc2Cl)n1`, the mortality at 10 µg/mL with Plutella xylostella [1] was 100%; in the test on Mythimna separata [2], 20%. Further, the mortality at 2.5 µg/mL in the test with Plutella xylostella [3] amounted to 60%. For the same compound, the mortality at 20 µg/mL in the test on Plutella xylostella [4] and in the test with Mythimna separata [7] was 100% in each case. Further, the mortality at 200 µg/mL with Mythimna separata [5] is 100%. Besides, in the test with Plutella xylostella [6], the mortality at 5 µg/mL was found to be 95%. Besides, the mortality at 50 µg/mL in the test on Mythimna separata [8] was found to be 100%. Besides, the mortality at 1 µg/mL in the test with Plutella xylostella [9] worked out at 0%. Further, the mortality at 100 µg/mL in the test with Mythimna separata [10] came to 100%.

Take `CNC(=O)c1cc(Cl)cc(C)c1NC(=O)c1cc(CNC(=O)C(F)(F)F)nn1-c1ncccc1Cl`: the mortality at 0.5 µg/mL in the test with Plutella xylostella [11] is 40%. Moreover, the mortality at 10 µg/mL with Plutella xylostella [1] and in the test with Mythimna separata [2] was 100% throughout. For the same compound, in the test with Plutella xylostella [3], the mortality at 2.5 µg/mL worked out at 100%. Also, the mortality at 20 µg/mL with Plutella xylostella [4] and with Mythimna separata [7] was 100% each time. Moreover, the mortality at 200 µg/mL in the test with Mythimna separata [5] amounted to 100%. The mortality at 5 µg/mL in the test on Plutella xylostella [6] turned out to be 100%; with Mythimna separata [13], 40%. For the same compound, the mortality at 50 µg/mL in the test with Mythimna separata [8] came out at 100%. The mortality at 0.25 µg/mL in the test with Plutella xylostella [12] worked out at 0%. Further, in the test with Plutella xylostella [9], the mortality at 1 µg/mL was determined as 80%. The mortality at 100 µg/mL in the test on Mythimna separata [10] is 100%.

With `CC(=O)OCc1cc(C(=O)Nc2c(C)cccc2C(=O)NC(C)C)n(-c2ncccc2Cl)n1`, the mortality at 10 µg/mL was found to be 60% with Plutella xylostella [1] and 0% in the test with Mythimna separata [2]. Besides, the mortality at 20 µg/mL in the test on Plutella xylostella [4] and in the test with Mythimna separata [7] was 100% throughout. The mortality at 200 µg/mL in the test with Mythimna separata [5] stood at 100%. Moreover, the mortality at 5 µg/mL with Plutella xylostella [6] was 0%. The mortality at 50 µg/mL in the test on Mythimna separata [8] is 100%. Also, the mortality at 100 µg/mL in the test with Mythimna separata [10] was 100%.

`CC(=O)OCc1cc(C(=O)Nc2c(C)cc(Cl)cc2C(=O)NC2CC2)n(-c2ncccc2Cl)n1`: in the test on Plutella xylostella [11], the mortality at 0.5 µg/mL was 40%. Besides, the mortality at 10 µg/mL with Plutella xylostella [1] came out at 100%; with Mythimna separata [2] it was 0%. Further, the mortality at 2.5 µg/mL with Plutella xylostella [3] was determined as 90%. The mortality at 20 µg/mL in the test with Plutella xylostella [4] and in the test with Mythimna separata [7] was 100% throughout. Besides, in the test with Mythimna separata [5], the mortality at 200 µg/mL amounted to 100%. For the same compound, the mortality at 5 µg/mL in the test on Plutella xylostella [6] was 100%. Also, the mortality at 50 µg/mL with Mythimna separata [8] came to 100%. Further, the mortality at 0.25 µg/mL in the test with Plutella xylostella [12] came out at 0%. Further, in the test on Plutella xylostella [9], the mortality at 1 µg/mL is 60%. The mortality at 100 µg/mL in the test on Mythimna separata [10] amounted to 100%.

Take `CC(=O)OCc1cc(C(=O)Nc2c(C)cc(Cl)cc2C(=O)NC(C)(C)C)n(-c2ncccc2Cl)n1`: the mortality at 0.5 µg/mL in the test on Plutella xylostella [11] stood at 50%. In addition, the mortality at 10 µg/mL in the test with Plutella xylostella [1] and with Mythimna separata [2] was 100% in each case. The mortality at 2.5 µg/mL in the test with Plutella xylostella [3] came to 95%. Moreover, the mortality at 20 µg/mL with Plutella xylostella [4] and with Mythimna separata [7] was 100% throughout. The mortality at 200 µg/mL in the test on Mythimna separata [5] is 100%. Also, the results for the mortality at 5 µg/mL in the test with Plutella xylostella [6] and with Mythimna separata [13] were 100% and 20%, respectively. Also, in the test on Mythimna separata [8], the mortality at 50 µg/mL is 100%. Also, in the test on Plutella xylostella [12], the mortality at 0.25 µg/mL came out at 25%. Further, in the test on Plutella xylostella [9], the mortality at 1 µg/mL came to 70%. The mortality at 0.125 µg/mL with Plutella xylostella [14] stood at 0%. Further, the mortality at 100 µg/mL in the test with Mythimna separata [10] was 100%.

`CNC(=O)c1cc(Cl)cc(C)c1NC(=O)c1cc(COC(C)=O)nn1-c1ncccc1Cl`: the mortality at 10 µg/mL in the test with Plutella xylostella [1] was determined as 90%; with Mythimna separata [2], 0%. Further, in the test with Plutella xylostella [3], the mortality at 2.5 µg/mL was 45%. Besides, the mortality at 20 µg/mL with Plutella xylostella [4] and in the test with Mythimna separata [7] was 100% throughout. Also, the mortality at 200 µg/mL in the test on Mythimna separata [5] turned out to be 100%. Also, the mortality at 5 µg/mL in the test with Plutella xylostella [6] came out at 70%. Besides, the mortality at 50 µg/mL in the test with Mythimna separata [8] is 100%. Moreover, in the test with Plutella xylostella [9], the mortality at 1 µg/mL was 0%. Besides, the mortality at 100 µg/mL in the test with Mythimna separata [10] was 100%.

The values are drawn from ChEMBL document CHEMBL3045285, “Synthesis and insecticidal activities of novel anthranilic diamides containing modified N-pyridylpyrazoles” (2010).
